3 molecules from ChEMBL document CHEMBL3580633, “Benzoxaborole antimalarial agents. Part 4. Discovery of potent 6-(2-(alkoxycarbonyl)pyrazinyl-5-oxy)-1,3-dihydro-1-hydroxy-2,1-benzoxaboroles” (J Med Chem, 2015) can be followed below.

In data set [1] the test system is Plasmodium berghei. The experiment in a line: Antiplasmodial activity against Plasmodium berghei infected in Swiss Webster mouse assessed as mouse survival at 33 mg/kg, po dosed once daily for 4 consecutive days beginning 1 hr after initial infection and measured on day 12 post infection by Giemsa staining method. In kind it is functional. The method, boiled down: (§1)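 Female Swiss Webster mice (about 20 g) were infected ip with 6 × 10^6 P. berghei-infected erythrocytes from a donor mouse. They were dosed by oral gavage once daily for 4 days, starting 1 h post-infection, in PEG 300/propylene glycol/water (55/25/20 by weight). Parasitemia was read daily on Giemsa smears from day 4, and mice were euthanized above 50% parasitemia. Percent survival was tracked to 21 days.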

Data set [2] in a line: Cmax in CD1 mouse at 30 mg/kg, po by HPLC coupled to tandem mass spectrometry. In kind it is ADME, organism-based. Set-up: dose 30 mg/kg, route oral. Conditions: in vivo. In outline:
(§2)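 Adult female CD-1 mice were dosed 10 mg/kg by iv injection or 30 mg/kg by oral gavage, with the compound in 100% saline. Blood samples were collected and drug content was measured by HPLC-tandem MS.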

A short description of data set [3]: Tmax in CD1 mouse at 30 mg/kg, po by HPLC coupled to tandem mass spectrometry. The note with it: in vivo. In kind it is ADME, organism-based. The method, boiled down: as §2
A short description of data set [4]: AUC (0 to 2 hrs) in CD1 mouse at 30 mg/kg, po by HPLC coupled to tandem mass spectrometry. Also on record: dose 30 mg/kg, time < 2 hr, route oral. Conditions: in vivo. Format: ADME, organism-based. In outline: as §2
Data set [5] can be described thus: Terminal half life in CD1 mouse at 30 mg/kg, po by HPLC coupled to tandem mass spectrometry. Format: ADME, organism-based. The note with it: in vivo, read-out: beta t1/2 (converted). In outline: as §2
The test system of data set [6] is Mus musculus. The experiment in a line: Oral bioavailability in CD1 mouse at 30 mg/kg by HPLC coupled to tandem mass spectrometry. Conditions: in vivo. In kind it is ADME, organism-based. In outline: as §2
Data set [7] in a line: AUC (0 to infinity) in CD1 mouse at 10 mg/kg, iv by HPLC coupled to tandem mass spectrometry. In kind it is ADME, organism-based. Also on record: dose 10 mg/kg, route intravenous, time infinity. The note with it: in vivo. The method, boiled down: as §2
Data set [8] can be described thus: Terminal half life in CD1 mouse at 10 mg/kg, iv by HPLC coupled to tandem mass spectrometry. Format: ADME, organism-based. The note with it: in vivo, read-out: beta t1/2 (converted). In outline: as §2
The subject of data set [9] is Plasmodium berghei. The experiment in a line: Antiplasmodial activity against Plasmodium berghei infected in Swiss Webster mouse assessed as mouse survival at 100 mg/kg, po dosed once daily for 4 consecutive days beginning 1 hr after initial infection and measured on day 12 post infection by Giemsa staining method. Format: functional. In outline: (§3)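 Female Swiss Webster mice (about 20 g) infected ip with 6 × 10^6 P. berghei-infected erythrocytes. Oral gavage once daily for 4 days, starting 1 h after infection. Vehicle PEG300/propylene glycol/water (55/25/20 by weight). Giemsa-smear parasitemia counted daily from day 4. Mice euthanised above 50% parasitemia. Survival followed to day 21, 5 mice per dose, chloroquine 30 mg/kg as reference.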

Data set [10] has as its system Plasmodium berghei. The experiment in a line: Antiplasmodial activity against Plasmodium berghei infected in Swiss Webster mouse assessed as mouse survival at 100 mg/kg, po dosed once daily for 4 consecutive days beginning 1 hr after initial infection and measured on day 20 post infection by Giemsa staining method. In kind it is functional. The method, boiled down:
as §3

For data set [11], the system named is Plasmodium berghei. The experiment in a line: Antiplasmodial activity against Plasmodium berghei infected in Swiss Webster mouse assessed as mouse survival at 33 mg/kg, po dosed once daily for 4 consecutive days beginning 1 hr after initial infection and measured on day 13 post infection by Giemsa staining method. In kind it is functional. In outline: as §1

For data set [12], the system named is Liver microsome. The experiment in a line: Stability in human liver microsomes assessed as compound remaining at 1 uM incubated for 1 hr in presence of NADPH by LC/MS/MS method. In kind it is ADME. The method, boiled down:
(§4)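 Compound at 1 μM final (from a 1 mg/mL DMSO stock) was incubated with mouse or human liver microsomes (0.5 mg/mL protein) in 100 mM potassium phosphate, pH 7.4, at 37 °C with shaking, with or without 1 mM NADPH. Samples were taken over 0–120 min and tested in duplicate. Reactions were quenched with cold acetonitrile plus internal standard and analyzed by LC/MS/MS.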
Background: Microsomes from liver hold many membrane-bound enzymes, among them those of drug oxidation.

Data set [13] is described as follows: Terminal half life in CD1 mouse at 5 mg/kg, iv by HPLC coupled to tandem mass spectrometry. In kind it is ADME, organism-based. Conditions: in vivo, read-out: beta t1/2 (converted). In outline: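 Adult female CD-1 mice received 5 mg/kg by both the iv and the oral-gavage route. Two vehicles were used: PEG 400/dimethylacetamide/water (45/10/45, pH 5.8), or PEG 300/propylene glycol/water (55/25/20, pH 5.9). Blood samples were collected and drug was quantified by HPLC-tandem MS.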

Data set [14] has as its system Mus musculus. The experiment in a line: Cmax in CD1 mouse assessed as 5-(1-hydroxy-1,3-dihydrobenzo[c][1,2]oxaborol-6-yloxy)pyrazine-2-carboxylic acid level at 5 mg/kg, po by HPLC coupled to tandem mass spectrometry. Conditions: in vivo. Format: ADME, organism-based. Also on record: dose 5 mg/kg, route oral. In outline:
(§5)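 The parent ester was given to adult female CD-1 mice at 5 mg/kg, iv or by oral gavage, in PEG 400/dimethylacetamide/water (45/10/45, pH 5.8). Blood was sampled, and the acid formed from the ester in vivo was quantified by HPLC-tandem MS to derive its PK parameters.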

Data set [15] deals with Mus musculus. The experiment in a line: Tmax in CD1 mouse assessed as 5-(1-hydroxy-1,3-dihydrobenzo[c][1,2]oxaborol-6-yloxy)pyrazine-2-carboxylic acid level at 5 mg/kg, po by HPLC coupled to tandem mass spectrometry. Conditions: in vivo. Format: ADME, organism-based. The method, boiled down: as §5
Data set [16] has as its system Mus musculus. The experiment in a line: Terminal half life in CD1 mouse assessed as 5-(1-hydroxy-1,3-dihydrobenzo[c][1,2]oxaborol-6-yloxy)pyrazine-2-carboxylic acid level at 5 mg/kg, po by HPLC coupled to tandem mass spectrometry. Format: ADME, organism-based. Conditions: in vivo. In outline: as §5
For data set [17], the system named is Mus musculus. The experiment in a line: Oral bioavailability in CD1 mouse assessed as 5-(1-hydroxy-1,3-dihydrobenzo[c][1,2]oxaborol-6-yloxy)pyrazine-2-carboxylic acid level at 5 mg/kg by HPLC coupled to tandem mass spectrometry. Format: ADME, organism-based. Conditions: in vivo. The method, boiled down: as §5
In data set [18] the test system is Plasmodium berghei. The experiment in a line: Antiplasmodial activity against Plasmodium berghei infected in Swiss Webster mouse assessed as mouse survival at 100 mg/kg, po dosed once daily for 4 consecutive days beginning 1 hr after initial infection and measured on day 14 post infection by Giemsa staining method. In kind it is functional. The method, boiled down: as §3

In data set [19] the test system is Plasmodium berghei. The experiment in a line: Antiplasmodial activity against Plasmodium berghei infected in Swiss Webster mouse assessed as mouse survival at 100 mg/kg, po dosed once daily for 4 consecutive days beginning 1 hr after initial infection and measured on day 16 to 19 post infection by Giemsa staining method. Format: functional. In outline: as §3

In data set [20] the test system is Plasmodium berghei. The experiment in a line: Antiplasmodial activity against Plasmodium berghei infected in Swiss Webster mouse assessed as mouse survival at 3 mg/kg, po dosed once daily for 4 consecutive days beginning 1 hr after initial infection and measured on day 9 post infection by Giemsa staining method.
For data set [21], the system named is Plasmodium berghei. The experiment in a line: Antiplasmodial activity against Plasmodium berghei infected in Swiss Webster mouse assessed as mouse survival at 200 mg/kg, po dosed once daily for 4 consecutive days beginning 1 hr after initial infection and measured on day 4 post infection by Giemsa staining method. Format: functional. In outline:
as §3

The test system of data set [22] is Plasmodium berghei. The experiment in a line: Antiplasmodial activity against Plasmodium berghei infected in Swiss Webster mouse assessed as mouse survival at 200 mg/kg, po dosed once daily for 4 consecutive days beginning 1 hr after initial infection and measured on day 5 post infection by Giemsa staining method. Format: functional. The method, boiled down:
as §3

Data set [23] relates to Plasmodium berghei. The experiment in a line: Antiplasmodial activity against Plasmodium berghei infected in Swiss Webster mouse assessed as mouse survival at 200 mg/kg, po dosed once daily for 4 consecutive days beginning 1 hr after initial infection and measured on day 6 post infection by Giemsa staining method. Format: functional. The method, boiled down: as §3
Data set [24] in a line: Stability in mouse liver microsomes assessed as compound remaining at 1 uM incubated for 1 hr in absence of NADPH by LC/MS/MS method. In kind it is ADME. The method, boiled down: as §4
Data set [25] concerns Liver microsome. The experiment in a line: Stability in human liver microsomes assessed as compound remaining at 1 uM incubated for 1 hr in absence of NADPH by LC/MS/MS method. Format: ADME. The method, boiled down: as §4

Molecules are shown by their SMILES.

As for `O=C(O)c1cnc(Oc2ccc3c(c2)B(O)OC3)cn1`, the survival at 33 mg/kg in the data set with Plasmodium berghei [1] worked out at 0%. For the same molecule, the peak level in [2] (Cmax) was 19500 ng/mL. Besides, the Tmax (usually the time from dosing to the highest level) in [3] turned out to be 15 min. Further, the AUC(0-t) – broadly, the area under the concentration-time curve up to a stated or last time point – at 2 h in data set [4] was 8620 ng·h/mL. The half-life in [5] is 13.8 min; in data set [8] it was 66 min. In the data set with Mus musculus [6], the F worked out at 67%. Also, the AUC(0-inf) (usually total exposure, with the tail of the curve extrapolated) in data set [7] came to 4300 ng·h/mL. Further, the survival at 100 mg/kg with Plasmodium berghei [9] was found to be 0%.

Take `COC(=O)c1cnc(Oc2ccc3c(c2)B(O)OC3)cn1`: the survival at 100 mg/kg with Plasmodium berghei [10] worked out at 0%; in the data set with Plasmodium berghei [9], 100%; in the data set with Plasmodium berghei [18] it was 40%; in the data set with Plasmodium berghei [19] it was 20%. Also, the survival at 33 mg/kg in the data set on Plasmodium berghei [1] was 20%; with Plasmodium berghei [11], 0%. Moreover, the Stability in the data set with Liver microsome [12] is 0%. Besides, the half-life in [13] was 18 min. For the same molecule, in the data set on Mus musculus [14], the Cmax – broadly, the peak of the concentration-time curve – is 920 ng/mL. In addition, the Tmax in the data set on Mus musculus [15] was 15 min. Besides, the “beta t1/2” value with Mus musculus [16] worked out at 90 min. For the same molecule, the F in the data set on Mus musculus [17] turned out to be 29%. In addition, the survival at 3 mg/kg with Plasmodium berghei [20] was determined as 40%.

With `NC(=O)c1cnc(Oc2ccc3c(c2)B(O)OC3)cn1`, the survival at 200 mg/kg with Plasmodium berghei [21], in the data set with Plasmodium berghei [22] and with Plasmodium berghei [23] was 100% in each case. In addition, the results for the Stability (in [24]; with Liver microsome [12]; in the data set on Liver microsome [25]) were 100%, 87% and 100%, respectively. Also, the half-life in data set [13] is 24 min.
